In brackets after ≈: the same amount, converted by molar mass.
Experiments:
[1] = system: Trichophyton mentagrophytes; experiment: Antifungal activity against Trichophyton mentagrophytes ATCC 9972 after 48 hrs by broth microdilution technique; assay type: functional; conditions: ATCC 9972, 48 h
How it was run: (§1)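 Moulds and dermatophytes were run by CLSI broth microdilution in MOPS-buffered RPMI-1640 at pH 7.0. Aspergillus was incubated at 30 °C and dermatophytes at 28–30 °C, in a moist, dark chamber. MIC100, the lowest concentration with no visible growth, was read visually at a time set by growth of the control fungus.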

[2] = system: Cryptococcus neoformans; experiment: Antifungal activity against Cryptococcus neoformans ATCC 32264 at 31.2 ug/ml after 48 hrs; assay type: functional; conditions: ATCC 32264, 48 h
How it was run: (§2)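 C. neoformans was tested by 96-well RPMI-1640 microdilution, with DMSO-matched growth and sterility control wells. Plates were incubated 48 h at 30 °C in a moist, dark chamber and read at OD405. % inhibition = 100 − (CTW − SCW)/(GCW − SCW), in duplicate. For the clinical isolates, MIC80 and MIC50 are the lowest concentrations giving 80% and 50% inhibition.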

[3] = system: Aspergillus flavus; experiment: Antifungal activity against Aspergillus flavus ATCC 9170 after 48 hrs by broth microdilution technique; assay type: functional; conditions: ATCC 9170, 48 h; how it was run: as §1
[4] = system: Aspergillus fumigatus; experiment: Antifungal activity against Aspergillus fumigatus ATCC 26934 after 48 hrs by broth microdilution technique; assay type: functional; conditions: ATCC 26934, 48 h; how it was run: as §1
[5] = system: Candida albicans; experiment: Antifungal activity against Candida albicans CCC 125 after 48 hrs by broth microdilution technique; assay type: functional; conditions: CCC 125, 48 h
[6] = system: Cryptococcus neoformans; experiment: Antifungal activity against Cryptococcus neoformans IM 983040 after 48 hrs by broth microdilution technique; assay type: functional; conditions: IM 983040, 48 h; how it was run: as §2
[7] = system: Candida parapsilosis; experiment: Antifungal activity against Candida parapsilosis CCC 124 after 48 hrs by broth microdilution technique; assay type: functional; conditions: Lodderomyces parapsilosis, CCC 124, 48 h
[8] = system: Pichia kudriavzevii; experiment: Antifungal activity against Candida krusei CCC 117 after 48 hrs by broth microdilution technique; assay type: functional; conditions: CCC 117, 48 h
[9] = system: Cryptococcus neoformans; experiment: Antifungal activity against Cryptococcus neoformans IM 972751 after 48 hrs by broth microdilution technique; assay type: functional; conditions: IM 972751, 48 h; how it was run: as §2
[10] = system: Cryptococcus neoformans; experiment: Antifungal activity against Cryptococcus neoformans ATCC 32264 after 48 hrs by broth microdilution technique; assay type: functional; conditions: ATCC 32264, 48 h
How it was run: (§3)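 Yeasts were tested by CLSI broth microdilution in RPMI-1640 buffered to pH 7.0 with MOPS, with compound from 250 down to 0.98 in DMSO stocks. Trays were held at 30 °C in a moist, dark chamber. MIC100, the lowest concentration giving total visual inhibition against the growth control, was read by eye at 48 h.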

[11] = system: Candida albicans; experiment: Antifungal activity against Candida albicans ATCC 10231 after 48 hrs by broth microdilution technique; assay type: functional; conditions: ATCC 10231, 48 h; how it was run: as §3
[12] = system: Aspergillus niger; experiment: Antifungal activity against Aspergillus niger ATCC 9029 after 48 hrs by broth microdilution technique; assay type: functional; conditions: ATCC 9029, 48 h; how it was run: as §1
[13] = system: Candida albicans; experiment: Antifungal activity against Candida albicans CCC 129 after 48 hrs by broth microdilution technique; assay type: functional; conditions: CCC 129, 48 h
[14] = system: Cryptococcus neoformans; experiment: Antifungal activity against Cryptococcus neoformans IM 983036 after 48 hrs by broth microdilution technique; assay type: functional; conditions: IM 983036, 48 h; how it was run: as §2
[15] = system: Candida albicans; experiment: Antifungal activity against Candida albicans ATCC 10231 at 31.2 ug/ml after 24 hrs; assay type: functional; conditions: ATCC 10231, 24 h
How it was run: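 C. albicans was grown in 96-well RPMI-1640 broth microdilution with compound wells diluted from DMSO stocks. Growth wells with matched DMSO and sterility wells were included. After 24 h at 30 °C in a moist, dark chamber, OD405 was read. % inhibition = 100 − (CTW − SCW)/(GCW − SCW) OD, done in duplicate.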

[16] = system: Nannizzia gypsea; experiment: Antifungal activity against Microsporum gypseum CCC 115 after 48 hrs by broth microdilution technique; assay type: functional; conditions: CCC 115, 48 h; how it was run: as §1
[17] = system: Saccharomyces cerevisiae; experiment: Antifungal activity against Saccharomyces cerevisiae ATCC 9763 after 48 hrs by broth microdilution technique; assay type: functional; conditions: ATCC 9763, 48 h; how it was run: as §3
[18] = system: Trichophyton rubrum; experiment: Antifungal activity against Trichophyton rubrum CCC 113 after 48 hrs by broth microdilution technique; assay type: functional; conditions: CCC 113, 48 h
[19] = system: Nakaseomyces glabratus; experiment: Antifungal activity against Candida glabrata CCC 115 after 48 hrs by broth microdilution technique; assay type: functional; conditions: CCC 115, 48 h
[20] = system: Cryptococcus neoformans; experiment: Antifungal activity against Cryptococcus neoformans IM 972724 after 48 hrs by broth microdilution technique; assay type: functional; conditions: IM 972724, 48 h; how it was run: as §2
[21] = system: Candida albicans; experiment: Antifungal activity against Candida albicans CCC 130 after 48 hrs by broth microdilution technique; assay type: functional; conditions: CCC 130, 48 h
[22] = system: Cryptococcus neoformans; experiment: Antifungal activity against Cryptococcus neoformans IM 00319 after 48 hrs by broth microdilution technique; assay type: functional; conditions: IM 00319, 48 h; how it was run: as §2
[23] = system: Candida albicans; experiment: Antifungal activity against Candida albicans CCC 127 after 48 hrs by broth microdilution technique; assay type: functional; conditions: CCC 127, 48 h
[24] = system: Candida albicans; experiment: Antifungal activity against Candida albicans CCC 126 after 48 hrs by broth microdilution technique; assay type: functional; conditions: CCC 126, 48 h
[25] = system: Candida tropicalis; experiment: Antifungal activity against Candida tropicalis CCC 131 after 48 hrs by broth microdilution technique; assay type: functional; conditions: CCC 131, 48 h
[26] = system: Candida albicans; experiment: Antifungal activity against Candida albicans CCC 128 after 48 hrs by broth microdilution technique; assay type: functional; conditions: CCC 128, 48 h
[27] = system: Cryptococcus neoformans; experiment: Antifungal activity against Cryptococcus neoformans IM 042074 after 48 hrs by broth microdilution technique; assay type: functional; conditions: IM 042074, 48 h; how it was run: as §2
[28] = system: Candida albicans; experiment: Antifungal activity against Candida albicans CCC 130 after 24 hrs by broth microdilution technique; conditions: CCC 130, 24 h

For `Fc1ccc2nc(/C=C/c3ccccn3)ccc2c1`, the MFC [1] was > 250 µg/mL, the MIC [1] was 125 µg/mL (≈ 499 µM) and the inhibition at 31.2 µg/mL [2] was 80%. The MFC [3] was > 250 µg/mL, the MIC [3] was 250 µg/mL (≈ 999 µM) and the MFC [4] was > 250 µg/mL. The MIC [4] was 250 µg/mL (≈ 999 µM), the MIC50 [5] was 15.6 µg/mL (≈ 62.3 µM) and the MIC80 [5] was 31.2 µg/mL (≈ 125 µM). For the same compound, the MIC50 [6] was 31.2 µg/mL (≈ 125 µM), the MIC80 [6] was 62.5 µg/mL (≈ 250 µM) and the MIC50 [7] was 7.8 µg/mL (≈ 31.2 µM). The MIC80 [7] was 15.6 µg/mL (≈ 62.3 µM), the MIC50 [8] was 15.6 µg/mL (≈ 62.3 µM) and the MIC80 [8] was 31.2 µg/mL (≈ 125 µM). For the same compound, the MIC50 [9] was 15.6 µg/mL (≈ 62.3 µM), the MIC80 [9] was 31.2 µg/mL (≈ 125 µM) and the MFC [10] was > 250 µg/mL. For the same compound, the MIC [10] was 125 µg/mL (≈ 499 µM), the MIC50 [10] was 15.6 µg/mL (≈ 62.3 µM) and the MIC80 [10] was 31.2 µg/mL (≈ 125 µM). The MFC [11] was > 250 µg/mL, the MIC [11] was 125 µg/mL (≈ 499 µM) and the MIC50 [11] was 15.6 µg/mL (≈ 62.3 µM). The MIC80 [11] was 31.2 µg/mL (≈ 125 µM), the MIC [12] was > 250 µg/mL and the MIC50 [13] was 31.2 µg/mL (≈ 125 µM). It also gave an MIC80 [13] of 62.5 µg/mL (≈ 250 µM), an MIC50 [14] of 31.2 µg/mL (≈ 125 µM) and an MIC80 [14] of 62.5 µg/mL (≈ 250 µM). For the same compound, the inhibition at 31.2 µg/mL [15] was 80%, the MFC [16] was > 250 µg/mL and the MIC [16] was 125 µg/mL (≈ 499 µM). The MFC [17] was > 250 µg/mL, the MIC [17] was 250 µg/mL (≈ 999 µM) and the MFC [18] was > 250 µg/mL. The MIC [18] was 125 µg/mL (≈ 499 µM), the MIC50 [19] was 15.6 µg/mL (≈ 62.3 µM) and the MIC80 [19] was 31.2 µg/mL (≈ 125 µM). The MIC50 [20] was 31.2 µg/mL (≈ 125 µM), the MIC80 [20] was 62.5 µg/mL (≈ 250 µM) and the MIC80 [21] was 31.2 µg/mL (≈ 125 µM). The MIC50 [22] was 15.6 µg/mL (≈ 62.3 µM), the MIC80 [22] was 62.5 µg/mL (≈ 250 µM) and the MIC50 [23] was 31.2 µg/mL (≈ 125 µM). For the same compound, the MIC80 [23] was 62.5 µg/mL (≈ 250 µM), the MIC50 [24] was 62.5 µg/mL (≈ 250 µM) and the MIC80 [24] was 62.5 µg/mL (≈ 250 µM). The MIC50 [25] was 62.5 µg/mL (≈ 250 µM), the MIC80 [25] was 125 µg/mL (≈ 499 µM) and the MIC50 [26] was 31.2 µg/mL (≈ 125 µM). It also gave an MIC80 [26] of 62.5 µg/mL (≈ 250 µM), an MIC50 [27] of 15.6 µg/mL (≈ 62.3 µM) and an MIC80 [27] of 62.5 µg/mL (≈ 250 µM). For the same compound, the MIC50 [28] was 15.6 µg/mL (≈ 62.3 µM).

— ChEMBL document CHEMBL2157922, “Synthesis and antifungal activity of diverse C-2 pyridinyl and pyridinylvinyl substituted quinolines” (2012)
